Data published in ChEMBL document CHEMBL2146464, “Structure-activity relationship study of nitrosopyrimidines acting as antifungal agents” (Bioorg Med Chem, 2012).
Activity calls are given as the source filed them. The calls are words filed in the database; no cut-off is given here.

Test system: Aspergillus niger
Experiment: Antifungal activity against Aspergillus niger ATCC 9029 at 0.98 to 250 ug/mL by NCCLS broth microdilution method
Assay type: functional, organism-based
How it was run: (§1)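 MIC by broth microdilution per NCCLS M27-A3/M38-A2 in RPMI-1640 buffered to pH 7.0 with MOPS. Twofold dilutions from 250–0.98 µg/mL, final DMSO ≤1%. Inoculum 1–5 × 10³ CFU/mL. Incubated in a moist dark chamber, 30 °C for Aspergillus and 28–30 °C for dermatophytes. Read visually when control growth allowed. Endpoint is the lowest concentration giving total inhibition of visible growth (MIC100).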

Compound	Activity
COc1nc(NCCOC(C)=O)nc(Nc2ccccc2)c1N=O	inactive
COc1nc(NCCO)nc(Nc2ccccc2)c1N=O	inactive
COc1nc(N)nc2c1NC(=O)CCN2	inactive
CC(C)Nc1nc(N)nc(NCc2ccccc2)c1N=O	inactive
Nc1nc(NC(CO)C(=O)O)c(N=O)c(=O)[nH]1 (configuration not stated)	inactive
Nc1nc(NCc2ccccc2)c(N=O)c(NCc2ccccc2)n1	inactive
CCOC(=O)CCNc1nc(N)nc(OC)c1N=O	inactive
CCOC(=O)C(Cc1ccccc1)Nc1nc(N)nc(OC)c1N=O (configuration not stated)	inactive
CCOC(=O)C(C)Nc1nc(N)nc(OC)c1N=O (configuration not stated)	inactive
Nc1nc2c(c(OCC3CCCCC3)n1)NC(=O)[C@H](Cc1ccccc1)N2	inactive
COc1nc(N)c(N=O)c(N2CCCC2)n1	inactive
CCOC(=O)[C@H](C)Nc1nc(N)nc(OCC2CCCCC2)c1N=O	inactive
COc1nc(NCCOC(C)=O)nc(Nc2cccc(Cl)c2)c1N=O	inactive

Test system: Cryptococcus neoformans
Experiment: Antifungal activity against Cryptococcus neoformans ATCC 32264 at 0.98 to 250 ug/mL after 48 hrs by NCCLS broth microdilution method
Assay type: functional, organism-based
How it was run: (§2)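 Yeast MIC by NCCLS M27-A3 broth microdilution in RPMI-1640 buffered to pH 7.0 with MOPS. Twofold dilutions of 250–0.98 µg/mL, final DMSO ≤1%. Inoculum 1–5 × 10³ CFU/mL. Incubated at 30 °C in a moist dark chamber. Read visually at 48 h. MIC100 is the lowest concentration with no visible growth versus drug-free control.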

Compound	Activity
COc1nc(NCCOC(C)=O)nc(Nc2ccccc2)c1N=O	inactive
COc1nc(NCCO)nc(Nc2ccccc2)c1N=O	inactive
COc1nc(N)nc2c1NC(=O)CCN2	inactive
CC(C)Nc1nc(N)nc(NCc2ccccc2)c1N=O	inactive
Nc1nc(NC(CO)C(=O)O)c(N=O)c(=O)[nH]1 (configuration not stated)	inactive
Nc1nc(NCc2ccccc2)c(N=O)c(NCc2ccccc2)n1	inactive
CCOC(=O)CCNc1nc(N)nc(OC)c1N=O	inactive
CCOC(=O)C(Cc1ccccc1)Nc1nc(N)nc(OC)c1N=O (configuration not stated)	inactive
CCOC(=O)C(C)Nc1nc(N)nc(OC)c1N=O (configuration not stated)	inactive
Nc1nc2c(c(OCC3CCCCC3)n1)NC(=O)[C@H](Cc1ccccc1)N2	inactive
COc1nc(N)c(N=O)c(N2CCCC2)n1	inactive
CCOC(=O)[C@H](C)Nc1nc(N)nc(OCC2CCCCC2)c1N=O	inactive
COc1nc(NCCOC(C)=O)nc(Nc2cccc(Cl)c2)c1N=O	inactive

Test system: Aspergillus fumigatus
Experiment: Antifungal activity against Aspergillus fumigatus ATCC 26934 at 0.98 to 250 ug/mL by NCCLS broth microdilution method
Assay type: functional, organism-based
How it was run: as §1

Compound	Activity
COc1nc(NCCOC(C)=O)nc(Nc2ccccc2)c1N=O	inactive
COc1nc(NCCO)nc(Nc2ccccc2)c1N=O	inactive
COc1nc(N)nc2c1NC(=O)CCN2	inactive
CC(C)Nc1nc(N)nc(NCc2ccccc2)c1N=O	inactive
Nc1nc(NC(CO)C(=O)O)c(N=O)c(=O)[nH]1 (configuration not stated)	inactive
Nc1nc(NCc2ccccc2)c(N=O)c(NCc2ccccc2)n1	inactive
CCOC(=O)CCNc1nc(N)nc(OC)c1N=O	inactive
CCOC(=O)C(Cc1ccccc1)Nc1nc(N)nc(OC)c1N=O (configuration not stated)	inactive
CCOC(=O)C(C)Nc1nc(N)nc(OC)c1N=O (configuration not stated)	inactive
Nc1nc2c(c(OCC3CCCCC3)n1)NC(=O)[C@H](Cc1ccccc1)N2	inactive
COc1nc(N)c(N=O)c(N2CCCC2)n1	inactive
CCOC(=O)[C@H](C)Nc1nc(N)nc(OCC2CCCCC2)c1N=O	inactive
COc1nc(NCCOC(C)=O)nc(Nc2cccc(Cl)c2)c1N=O	inactive

Test system: Aspergillus flavus
Experiment: Antifungal activity against Aspergillus flavus ATCC 9170 at 0.98 to 250 ug/mL by NCCLS broth microdilution method
Assay type: functional, organism-based
How it was run: as §1

Compound	Activity
COc1nc(NCCOC(C)=O)nc(Nc2ccccc2)c1N=O	inactive
COc1nc(NCCO)nc(Nc2ccccc2)c1N=O	inactive
COc1nc(N)nc2c1NC(=O)CCN2	inactive
CC(C)Nc1nc(N)nc(NCc2ccccc2)c1N=O	inactive
Nc1nc(NC(CO)C(=O)O)c(N=O)c(=O)[nH]1 (configuration not stated)	inactive
Nc1nc(NCc2ccccc2)c(N=O)c(NCc2ccccc2)n1	inactive
CCOC(=O)CCNc1nc(N)nc(OC)c1N=O	inactive
CCOC(=O)C(Cc1ccccc1)Nc1nc(N)nc(OC)c1N=O (configuration not stated)	inactive
CCOC(=O)C(C)Nc1nc(N)nc(OC)c1N=O (configuration not stated)	inactive
Nc1nc2c(c(OCC3CCCCC3)n1)NC(=O)[C@H](Cc1ccccc1)N2	inactive
COc1nc(N)c(N=O)c(N2CCCC2)n1	inactive
CCOC(=O)[C@H](C)Nc1nc(N)nc(OCC2CCCCC2)c1N=O	inactive
COc1nc(NCCOC(C)=O)nc(Nc2cccc(Cl)c2)c1N=O	inactive

Test system: Trichophyton rubrum
Experiment: Antifungal activity against Trichophyton rubrum CCC 110 at 0.98 to 250 ug/mL by NCCLS broth microdilution method
Assay type: functional, organism-based
How it was run: as §1

Compound	Activity
COc1nc(NCCOC(C)=O)nc(Nc2ccccc2)c1N=O	inactive
COc1nc(NCCO)nc(Nc2ccccc2)c1N=O	inactive
COc1nc(N)nc2c1NC(=O)CCN2	inactive
CC(C)Nc1nc(N)nc(NCc2ccccc2)c1N=O	inactive
Nc1nc(NC(CO)C(=O)O)c(N=O)c(=O)[nH]1 (configuration not stated)	inactive
Nc1nc(NCc2ccccc2)c(N=O)c(NCc2ccccc2)n1	inactive
CCOC(=O)CCNc1nc(N)nc(OC)c1N=O	inactive
CCOC(=O)C(Cc1ccccc1)Nc1nc(N)nc(OC)c1N=O (configuration not stated)	inactive
CCOC(=O)C(C)Nc1nc(N)nc(OC)c1N=O (configuration not stated)	inactive
Nc1nc2c(c(OCC3CCCCC3)n1)NC(=O)[C@H](Cc1ccccc1)N2	inactive
COc1nc(N)c(N=O)c(N2CCCC2)n1	inactive
CCOC(=O)[C@H](C)Nc1nc(N)nc(OCC2CCCCC2)c1N=O	inactive
COc1nc(NCCOC(C)=O)nc(Nc2cccc(Cl)c2)c1N=O	inactive

Test system: Trichophyton mentagrophytes
Experiment: Antifungal activity against Trichophyton mentagrophytes ATCC 9972 at 0.98 to 250 ug/mL by NCCLS broth microdilution method
Assay type: functional, organism-based
How it was run: as §1

Compound	Activity
COc1nc(NCCOC(C)=O)nc(Nc2ccccc2)c1N=O	inactive
COc1nc(NCCO)nc(Nc2ccccc2)c1N=O	inactive
COc1nc(N)nc2c1NC(=O)CCN2	inactive
CC(C)Nc1nc(N)nc(NCc2ccccc2)c1N=O	inactive
Nc1nc(NC(CO)C(=O)O)c(N=O)c(=O)[nH]1 (configuration not stated)	inactive
Nc1nc(NCc2ccccc2)c(N=O)c(NCc2ccccc2)n1	inactive
CCOC(=O)CCNc1nc(N)nc(OC)c1N=O	inactive
CCOC(=O)C(Cc1ccccc1)Nc1nc(N)nc(OC)c1N=O (configuration not stated)	inactive
CCOC(=O)C(C)Nc1nc(N)nc(OC)c1N=O (configuration not stated)	inactive
Nc1nc2c(c(OCC3CCCCC3)n1)NC(=O)[C@H](Cc1ccccc1)N2	inactive
COc1nc(N)c(N=O)c(N2CCCC2)n1	inactive
CCOC(=O)[C@H](C)Nc1nc(N)nc(OCC2CCCCC2)c1N=O	inactive
COc1nc(NCCOC(C)=O)nc(Nc2cccc(Cl)c2)c1N=O	inactive

Test system: Candida albicans
Experiment: Antifungal activity against Candida albicans ATCC 10231 at 0.98 to 250 ug/mL after 48 hrs by NCCLS broth microdilution method
Assay type: functional, organism-based
How it was run: as §2

Compound	Activity
COc1nc(NCCOC(C)=O)nc(Nc2ccccc2)c1N=O	inactive
COc1nc(NCCO)nc(Nc2ccccc2)c1N=O	inactive
COc1nc(N)nc2c1NC(=O)CCN2	inactive
CC(C)Nc1nc(N)nc(NCc2ccccc2)c1N=O	inactive
Nc1nc(NC(CO)C(=O)O)c(N=O)c(=O)[nH]1 (configuration not stated)	inactive
Nc1nc(NCc2ccccc2)c(N=O)c(NCc2ccccc2)n1	inactive
CCOC(=O)CCNc1nc(N)nc(OC)c1N=O	inactive
CCOC(=O)C(Cc1ccccc1)Nc1nc(N)nc(OC)c1N=O (configuration not stated)	inactive
CCOC(=O)C(C)Nc1nc(N)nc(OC)c1N=O (configuration not stated)	inactive
Nc1nc2c(c(OCC3CCCCC3)n1)NC(=O)[C@H](Cc1ccccc1)N2	inactive
COc1nc(N)c(N=O)c(N2CCCC2)n1	inactive
CCOC(=O)[C@H](C)Nc1nc(N)nc(OCC2CCCCC2)c1N=O	inactive
COc1nc(NCCOC(C)=O)nc(Nc2cccc(Cl)c2)c1N=O	inactive

Test system: Candida tropicalis
Experiment: Antifungal activity against Candida tropicalis at 0.98 to 250 ug/mL after 48 hrs by NCCLS broth microdilution method
Assay type: functional, organism-based
How it was run: as §2

Compound	Activity
COc1nc(NCCOC(C)=O)nc(Nc2ccccc2)c1N=O	inactive
COc1nc(NCCO)nc(Nc2ccccc2)c1N=O	inactive
COc1nc(N)nc2c1NC(=O)CCN2	inactive
CC(C)Nc1nc(N)nc(NCc2ccccc2)c1N=O	inactive
Nc1nc(NC(CO)C(=O)O)c(N=O)c(=O)[nH]1 (configuration not stated)	inactive
Nc1nc(NCc2ccccc2)c(N=O)c(NCc2ccccc2)n1	inactive
CCOC(=O)CCNc1nc(N)nc(OC)c1N=O	inactive
CCOC(=O)C(Cc1ccccc1)Nc1nc(N)nc(OC)c1N=O (configuration not stated)	inactive
CCOC(=O)C(C)Nc1nc(N)nc(OC)c1N=O (configuration not stated)	inactive
Nc1nc2c(c(OCC3CCCCC3)n1)NC(=O)[C@H](Cc1ccccc1)N2	inactive
COc1nc(N)c(N=O)c(N2CCCC2)n1	inactive
CCOC(=O)[C@H](C)Nc1nc(N)nc(OCC2CCCCC2)c1N=O	inactive
COc1nc(NCCOC(C)=O)nc(Nc2cccc(Cl)c2)c1N=O	inactive

Test system: Nannizzia gypsea
Experiment: Antifungal activity against Microsporum gypseum CCC 115 at 0.98 to 250 ug/mL by NCCLS broth microdilution method
Assay type: functional, organism-based
How it was run: as §1

Compound	Activity
COc1nc(NCCOC(C)=O)nc(Nc2ccccc2)c1N=O	inactive
COc1nc(NCCO)nc(Nc2ccccc2)c1N=O	inactive
COc1nc(N)nc2c1NC(=O)CCN2	inactive
CC(C)Nc1nc(N)nc(NCc2ccccc2)c1N=O	inactive
Nc1nc(NC(CO)C(=O)O)c(N=O)c(=O)[nH]1 (configuration not stated)	inactive
Nc1nc(NCc2ccccc2)c(N=O)c(NCc2ccccc2)n1	inactive
CCOC(=O)CCNc1nc(N)nc(OC)c1N=O	inactive
CCOC(=O)C(Cc1ccccc1)Nc1nc(N)nc(OC)c1N=O (configuration not stated)	inactive
CCOC(=O)C(C)Nc1nc(N)nc(OC)c1N=O (configuration not stated)	inactive
Nc1nc2c(c(OCC3CCCCC3)n1)NC(=O)[C@H](Cc1ccccc1)N2	inactive
COc1nc(N)c(N=O)c(N2CCCC2)n1	inactive
CCOC(=O)[C@H](C)Nc1nc(N)nc(OCC2CCCCC2)c1N=O	inactive
COc1nc(NCCOC(C)=O)nc(Nc2cccc(Cl)c2)c1N=O	inactive
